Results from ChEMBL document CHEMBL1130077, “Synthesis and antitumor properties of N-[2-(dimethylamino)ethyl]carboxamide derivatives of fused tetracyclic quinolines and quinoxalines: a new class of putative topoisomerase inhibitors” (J Med Chem, 1997).

Key:
[1] = Inhibitory concentration against Human Jurkat leukemia (JLC) cell proliferation; format: functional
How it was run: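 Human Jurkat leukemia (JL_C) cells at 3.75 × 10³ per well, cultured 4 days with drug. Sulforhodamine read-out. IC50 is the concentration reducing cell number to 50% of untreated controls. Duplicate independent assays, coefficient of variation 6.3%.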

[2] = Inhibitory concentration to reduce cell number to 50% of Murine P388 leukemia cell culture; format: functional, Mus musculus
How it was run: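 Murine P388 leukemia cells seeded at 4.5 × 10³ per well and grown 3 days with drug. Growth was read by [³H]TdR uptake. IC50 is the drug concentration that reduces cell number to 50% of control cultures. Independent assays were run in duplicate, with a coefficient of variation of 12%.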

[3] = Ratio of inhibitory concentration of Human Jurkat leukemia A (JLA) and Human Jurkat leukemia C (JLC); format: functional
How it was run: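 Human Jurkat leukemia cells (JLC) and their amsacrine-resistant derivative (JLA) were seeded at 3.75 × 10³ cells/well and grown 4 days with drug. Growth was read by sulforhodamine assay. IC50 is the drug level cutting cell number to 50% of control cultures; the ratio is IC50(JLA)/IC50(JLC). Independent assays were run in duplicate; CVs were 9.3% (JLA) and 6.3% (JLC).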

[4] = Ratio of inhibitory concentration of Human Jurkat leukemia D (JLD) and Human Jurkat leukemia C (JLC); format: functional
How it was run: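 Parental Jurkat (JL_C) and its amsacrine-resistant (JL_A) and doxorubicin-resistant (JL_D) derivatives, each seeded at 3.75 × 10³ per well for 4 days of drug exposure. Sulforhodamine assay gave IC50 (50% of control cell number). The ratio is resistant-line IC50 over JL_C IC50. Duplicate assays; coefficients of variation 9.3% (JL_A) and 5.7% (JL_D).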

[5] = Inhibitory concentration against Murine Lewis lung carcinoma (LLC) cell proliferation; format: functional, cell-based; details: Mus musculus
How it was run: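 Lewis lung carcinoma (LLTC) cells plated at 10³ per well and exposed to drug for 4 days. Growth was measured by sulforhodamine assay. IC50 is the concentration giving 50% of control cell number. Independent assays were run in duplicate, with a coefficient of variation of 12%.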

Compound CN(C)CCNC(=O)c1cccc2nc3c(nc12)-c1ccccc1C3 has an IC50 [1] of 0.55 µM, an IC50 [2] of 0.36 µM and an IC50 ratio [3] of 1. The IC50 ratio [4] was 1 and the IC50 [5] was 0.39 µM.

With CN(C)CCNC(=O)c1cccc2cc3[nH]c4ccccc4c3nc12 the IC50 [1] was 0.45 µM, the IC50 [2] was 0.37 µM and the IC50 ratio [3] was 1. For the same compound, the IC50 ratio [4] was 1.1 and the IC50 [5] was 0.29 µM.

CN(C)CCNC(=O)c1cccc2c(C(=O)NCCN(C)C)c3sc4ccccc4c3nc12 showed an IC50 [1] of 0.034 µM, an IC50 [2] of 0.025 µM and an IC50 ratio [3] of 0.5. For the same compound, the IC50 ratio [4] was 0.9 and the IC50 [5] was 0.03 µM.

For CN(C)CCNC(=O)c1cc(Cl)cc2nc3c(nc12)oc1ccccc13, the IC50 [1] was 1.5 µM, the IC50 [2] was 6.8 µM and the IC50 ratio [3] was 1.2. It also gave an IC50 ratio [4] greater than 1.3 and an IC50 [5] of 1.4 µM.

CN(C)CCNC(=O)c1cc(Cl)cc2nc3oc4ccccc4c3nc12 gave an IC50 [1] greater than 2 µM, an IC50 [2] of 5.8 µM and an IC50 [5] greater than 2 µM.

For CN(C)CCNC(=O)c1cccc2nc3c(nc12)-c1ccccc1C3=O, the IC50 [1] was 1.1 µM, the IC50 [2] was 0.7 µM and the IC50 ratio [3] was 1. For the same compound, the IC50 ratio [4] was 1.1 and the IC50 [5] was 0.88 µM.

Compound CN(C)CCNC(=O)c1cccc2cc3c(nc12)-c1ccccc1C3 has an IC50 [1] of 0.32 µM, an IC50 [2] of 0.088 µM and an IC50 ratio [3] of 1.8. It also gave an IC50 ratio [4] of 1.9 and an IC50 [5] of 0.19 µM.

Compound CN(C)CCNC(=O)c1cc(Cl)cc2[nH]c3c4ccccc4nc-3nc12 has an IC50 [1] of 0.3 µM, an IC50 [2] of 15 µM and an IC50 ratio [3] of 1.2. It also gave an IC50 ratio [4] of 1.3 and an IC50 [5] of 0.36 µM.

For COc1cc(NS(C)(=O)=O)ccc1Nc1c2ccccc2nc2ccccc12 [AMSACRINE], the IC50 [1] was 0.037 µM, the IC50 [2] was 0.02 µM and the IC50 ratio [3] was 85. For the same compound, the IC50 ratio [4] was 74 and the IC50 [5] was 0.012 µM.

Work on CC[C@@]1(O)C(=O)OCc2c1cc1n(c2=O)Cc2cc3ccccc3nc2-1 [CAMPTOTHECIN] yielded an IC50 [1] of 0.0056 µM, an IC50 ratio [3] of 2 and an IC50 ratio [4] of 1.4. It also gave an IC50 [5] of 0.033 µM.

Work on CN(C)CCNC(=O)c1cccc2cc3c(nc12)-c1ccccc1S3(=O)=O yielded an IC50 [1] of 0.86 µM, an IC50 [2] of 1.8 µM and an IC50 ratio [3] of 3.2. It also gave an IC50 ratio [4] of 4.2 and an IC50 [5] of 0.43 µM.

Work on COc1cccc2c1C(=O)c1c(O)c3c(c(O)c1C2=O)C[C@@](O)(C(=O)CO)C[C@@H]3O[C@H]1C[C@H](N)[C@H](O)[C@H](C)O1 [DOXORUBICIN] yielded an IC50 [1] of 0.0096 µM, an IC50 [2] of 0.015 µM and an IC50 ratio [3] of 4.4. The IC50 ratio [4] was 90 and the IC50 [5] was 0.022 µM.

Work on CN(C)CCNC(=O)c1cccc2cc3c(nc12)C(=O)c1ccccc1-3 yielded an IC50 [1] of 0.37 µM, an IC50 [2] of 0.085 µM and an IC50 ratio [3] of 0.9. For the same compound, the IC50 ratio [4] was 0.9 and the IC50 [5] was 0.15 µM.

CN(C)CCNC(=O)c1cccc2[nH]c3c4ccccc4nc-3nc12 gave an IC50 [1] of 1.4 µM, an IC50 [2] of 0.67 µM and an IC50 ratio [3] of 0.9. For the same compound, the IC50 ratio [4] was 1 and the IC50 [5] was 0.99 µM.

For CN(C)CCNC(=O)c1cccc2nc3sc4ccccc4c3nc12, the IC50 [1] was 0.15 µM, the IC50 [2] was 0.1 µM and the IC50 ratio [3] was 1.9. The IC50 ratio [4] was 2.7 and the IC50 [5] was 0.11 µM.

Compound CN(C)CCNC(=O)c1cccc2cc3oc4ccccc4c3nc12 has an IC50 [1] of 0.43 µM, an IC50 [2] of 0.17 µM and an IC50 ratio [3] of 1.2. It also gave an IC50 ratio [4] of 1.2 and an IC50 [5] of 0.21 µM.

In the case of CN(C)CCNC(=O)c1cccc2cc3ccccc3nc12, the IC50 [1] is reported as 0.58 µM and the IC50 [2] is reported as 0.098 µM.

COc1cc([C@@H]2c3cc4c(cc3[C@@H](O[C@@H]3O[C@@H]5CO[C@@H](C)O[C@H]5[C@H](O)[C@H]3O)[C@H]3COC(=O)[C@H]23)OCO4)cc(OC)c1O [ETOPOSIDE] gave an IC50 [1] of 0.16 µM, an IC50 [2] of 0.025 µM and an IC50 ratio [3] of 13. The IC50 ratio [4] was 90 and the IC50 [5] was 0.18 µM.

Compound CN(C)CCNC(=O)c1cc(Cl)cc2[nH]c3nc4ccccc4c-3nc12 has an IC50 [1] of 0.98 µM, an IC50 [2] of 1.6 µM and an IC50 ratio [3] of 0.8. It also gave an IC50 ratio [4] of 0.9 and an IC50 [5] of 0.7 µM.

For CN(C)CCNC(=O)c1cccc2nc3c(nc12)oc1ccccc13, the IC50 [1] was 2.6 µM, the IC50 [2] was 2.2 µM and the IC50 ratio [3] was 1. For the same compound, the IC50 ratio [4] was 1 and the IC50 [5] was 1.7 µM.

Work on CN(C)CCNC(=O)c1cccc2cc3sc4ccccc4c3nc12 yielded an IC50 [1] of 0.17 µM, an IC50 [2] of 0.046 µM and an IC50 ratio [3] of 1.5. The IC50 ratio [4] was 1.6 and the IC50 [5] was 0.066 µM.

CN(C)CCNC(=O)c1cccc2cc3c(nc12)-c1ccccc1C3=O showed an IC50 [1] of 0.18 µM, an IC50 [2] of 0.13 µM and an IC50 ratio [3] of 1.2. For the same compound, the IC50 ratio [4] was 0.9 and the IC50 [5] was 0.091 µM.
